In ChEMBL document CHEMBL3414517, “Synthesis and structure-activity relationship study of a new series of selective σ(1) receptor ligands for the treatment of pain: 4-aminotriazoles” (J Med Chem, 2015):
Converted amounts (≈) assume the structure as drawn.

Tests used:
[1] = target: Voltage-gated inwardly rectifying potassium channel KCNH2 (Homo sapiens, UniProt Q12809)
[2] = Displacement of [3H]-DTG from sigma 2 receptor in guinea pig brain membrane after 120 mins by liquid scintillation counting; format: cell membranes, Cavia porcellus
How it was run: (§1)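 Guinea pig brain membranes (200 μg) with 10 nM [³H]-DTG in 50 mM Tris-HCl pH 8, σ1R masked by 400 nM (+)-SKF10047; 25 °C, 120 min; 10 μM haloperidol for non-specific binding. Filtered, washed 3× ice-cold 50 mM Tris-HCl pH 7.4, scintillation counted.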

[3] = target: Sigma non-opioid intracellular receptor 1 (Homo sapiens, UniProt Q99720); experiment: Displacement of [3H](+)-pentazocine from human sigma 1 receptor transfected in HEK293 cells after 120 mins by liquid scintillation counting; format: cell-based
[4] = Apparent permeability across human Caco2 cells at 10 uM after 2 hrs; format: ADME, cell-based; conditions: Caco-2
Mus musculus [5] = experiment: Antinociceptive activity against formalin-induced pain in CD1 mouse assessed as reduction in mean licking and biting time at 80 mg/kg, po administered 30 mins before fomalin injection measured during second phase of 15 to 30 mins after formalin challenge; format: functional
How it was run: (§2)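 Male CD1 mice, 6–8 weeks; 20 μL of 2.5% formalin (0.92% formaldehyde) injected i.pl. into right hind paw midplantar surface. Vehicle 0.5% HPMC or compound given i.p. or p.o. (10 mL/kg) 30 min before formalin; n = 7–8/group. Licking/biting time scored 15–30 min post-injection (phase II), blind; % antinociception derived relative to vehicle group.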

[6] = Thermodynamic solubility of the compound in phosphate buffer at pH 7.4; format: physicochemical; conditions: read-out: Therm_solubility
How it was run: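 Thermodynamic solubility measured from solid compound in phosphate buffer, pH 7.4, quantified by HPLC.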

[7] = Lipophilicity, log P of the compound; format: physicochemical; conditions: octanol/water
How it was run: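 clogP calculated with ChemDraw Ultra 10.0.3.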

Mus musculus [8] = experiment: Antinociceptive activity in CD1 mouse assessed as reduction in capsaicin-induced mechanical hypersensitivity measured as latency time to paw withdrawal response to upward pressure at 80 mg/kg, po administered 30 mins prior to capsaicin-challenge measured after 45 mins of treatment by von Frey filament test; format: functional
How it was run: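 Female CD1 mice habituated 2 h on mesh platform; vehicle 0.5% HPMC or compound p.o. (10 mL/kg) 30 min before i.pl. capsaicin (1 μg in 20 μL 1% DMSO). 15 min after capsaicin, dynamic plantar aesthesiometer filament (0.5 g) applied ≥5 mm from site, 3 trials averaged, 50 s cut-off; n = 8–26. % reduction of hypersensitivity = (LTD−LTV)/(CT−LTV)×100.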

Mus musculus [9] = experiment: Antinociceptive activity in CD1 mouse sciatic nerve injury-induced neuropathic pain model assessed as reduction in mechanical hypersensitivity measured as hind paw withdrawal response at 80 mg/kg, po treated 30 mins before test by von Frey filament test; format: functional
How it was run: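 Male CD1 mice with partial sciatic nerve ligation; habituation 4 days, 2 baseline days, allodynia checked days 5 and 8 (vehicle on day 8). Compound given p.o. (10 mL/kg) on day 15, 30 min before von Frey testing; n = 7–8/group, two independent experiments. Effect referenced to day-8 vehicle threshold and pre-surgery baseline.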

[10] = Dissociation constant, pKa of the compound; format: physicochemical
How it was run: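 pKa calculated in silico with ACDLABS 9.0.3.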

[11] = Intrinsic clearance in human liver microsomes assessed as per mg of protein at 10 uM; format: ADME; conditions: read-out: CLH
Mus musculus [12] = experiment: Antinociceptive activity against formalin-induced pain in CD1 mouse assessed as reduction in mean licking and biting time at 40 mg/kg, ip administered 30 mins before fomalin injection measured during second phase of 15 to 30 mins after formalin challenge; format: functional; conditions: route intraperitoneal
How it was run: as §2

Cavia porcellus = species on record: Cavia porcellus; experiment: Displacement of [3H]-DTG from sigma 2 receptor in guinea pig brain membrane at 1 uM after 120 mins by liquid scintillation counting; format: cell membranes
How it was run: as §1

Voltage-gated inwardly rectifying potassium channel KCNH2, sequence (Q12809 whole entry): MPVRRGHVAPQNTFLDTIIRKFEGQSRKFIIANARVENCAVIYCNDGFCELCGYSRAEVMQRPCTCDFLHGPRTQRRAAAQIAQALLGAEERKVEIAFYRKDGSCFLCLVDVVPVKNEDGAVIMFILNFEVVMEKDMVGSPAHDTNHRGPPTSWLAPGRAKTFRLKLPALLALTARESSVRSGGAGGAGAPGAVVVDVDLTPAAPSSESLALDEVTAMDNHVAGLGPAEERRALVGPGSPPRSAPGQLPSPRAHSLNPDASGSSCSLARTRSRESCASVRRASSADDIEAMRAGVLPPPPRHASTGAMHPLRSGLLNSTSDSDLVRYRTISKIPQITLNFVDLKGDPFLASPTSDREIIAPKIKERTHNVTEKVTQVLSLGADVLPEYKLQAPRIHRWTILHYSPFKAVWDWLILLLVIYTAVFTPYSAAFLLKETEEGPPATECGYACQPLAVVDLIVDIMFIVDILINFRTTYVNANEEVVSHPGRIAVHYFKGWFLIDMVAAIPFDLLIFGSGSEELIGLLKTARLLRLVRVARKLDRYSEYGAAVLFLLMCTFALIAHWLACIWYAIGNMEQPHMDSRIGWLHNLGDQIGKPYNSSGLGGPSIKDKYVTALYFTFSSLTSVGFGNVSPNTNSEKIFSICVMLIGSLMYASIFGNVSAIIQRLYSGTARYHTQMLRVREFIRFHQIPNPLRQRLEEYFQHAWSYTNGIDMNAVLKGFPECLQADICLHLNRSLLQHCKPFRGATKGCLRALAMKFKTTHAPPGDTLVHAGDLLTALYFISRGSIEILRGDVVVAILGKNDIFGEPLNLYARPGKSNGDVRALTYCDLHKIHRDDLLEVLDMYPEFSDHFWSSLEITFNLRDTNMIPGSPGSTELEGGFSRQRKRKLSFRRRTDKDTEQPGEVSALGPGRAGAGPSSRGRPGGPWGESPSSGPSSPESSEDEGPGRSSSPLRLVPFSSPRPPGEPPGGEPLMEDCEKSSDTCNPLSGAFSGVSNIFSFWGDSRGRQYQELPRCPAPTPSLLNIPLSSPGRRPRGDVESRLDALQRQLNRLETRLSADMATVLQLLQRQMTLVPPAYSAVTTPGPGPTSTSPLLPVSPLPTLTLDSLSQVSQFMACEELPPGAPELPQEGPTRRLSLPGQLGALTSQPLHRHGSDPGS
Sigma non-opioid intracellular receptor 1, sequence (Q99720 whole entry): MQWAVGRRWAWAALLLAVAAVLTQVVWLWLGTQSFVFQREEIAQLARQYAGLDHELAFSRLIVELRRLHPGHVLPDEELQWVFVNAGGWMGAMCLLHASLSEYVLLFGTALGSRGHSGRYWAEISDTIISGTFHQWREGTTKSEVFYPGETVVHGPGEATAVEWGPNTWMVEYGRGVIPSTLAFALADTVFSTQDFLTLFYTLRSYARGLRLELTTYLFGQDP

Fc1ccc(Cn2cc(NCCN3CCC(F)(F)CC3)nn2)cc1F
IC50 [1]: > 10000 nM | Ki [2]: > 10000 nM

Fc1cccc(-n2cc(NCCN3CCOCC3)nn2)c1
Ki [3]: 781 nM

Clc1ccc(-n2ccc(NCCN3CCCCC3)n2)cc1Cl
Ki [2]: 91 nM | Ki [3]: 10 nM

c1ccc(Cn2cc(NCCN3CCCCC3)nn2)cc1
Ki [2]: 624 nM

Clc1ccc(-n2cc(NCCN3CCOCC3)nn2)cc1Cl
Papp at 2 h, 10 µM [4]: 51 ×10⁻⁶ cm/s | inhibition in vivo at 80 mg/kg (Mus musculus [5]): 62% | IC50 [1]: > 10000 nM | Ki [2]: > 10000 nM | solubility thermodynamic [6]: 170 µg/mL (≈ 497 µM) | logP [7]: 2.9 | inhibition in vivo at 80 mg/kg (Mus musculus [8]): 68% | inhibition in vivo at 80 mg/kg (Mus musculus [9]): 56% | pKa [10]: 6.6 | microsomal CLint at 10 µM [11]: 0.8 µL/min/mg | inhibition in vivo at 40 mg/kg (Mus musculus [12]): 95%

CC(=O)N1CCN(CCNc2cn(Cc3ccc(Cl)c(Cl)c3)nn2)CC1
Ki [3]: 818 nM

Clc1ccc(-n2ccc(NCCN3CCOCC3)n2)cc1Cl
Ki [2]: 562 nM

Fc1ccc(Cn2cc(NCCN3CCOCC3)nn2)cc1F
Ki [3]: 878 nM

Fc1ccc(-n2cc(NCCN3CCCCC3)nn2)c(F)c1
inhibition (Cavia porcellus): 53%

C[C@@H]1CCC[C@H](C)N1CCNc1cn(Cc2ccc(F)cc2)nn1
inhibition (Cavia porcellus): 72%

c1ccc(Cn2cc(NCCN3CCCCCC3)nn2)cc1
inhibition (Cavia porcellus): 75%

Clc1ccc(Cn2cc(NCCN3CCCCC3)nn2)cc1Cl
Ki [2]: 69 nM

c1ccc(Cn2cc(NCCN3CCOCC3)nn2)cc1
Ki [3]: > 1000 nM

Clc1ccc(Cn2cc(NCCN3CCCCCC3)nn2)cc1Cl
inhibition (Cavia porcellus): 87%

Clc1ccc(Cn2cc(NCCN3CCOCC3)nn2)cc1Cl
Papp at 2 h, 10 µM [4]: 46.2 ×10⁻⁶ cm/s | inhibition in vivo at 80 mg/kg (Mus musculus [5]): 67% | Ki [2]: > 10000 nM | solubility thermodynamic [6]: > 4000 µg/mL | logP [7]: 2.4 | inhibition in vivo at 80 mg/kg (Mus musculus [8]): 94% | inhibition in vivo at 80 mg/kg (Mus musculus [9]): 140% | pKa [10]: 6.7 | microsomal CLint at 10 µM [11]: 2.9 µL/min/mg | inhibition in vivo at 40 mg/kg (Mus musculus [12]): 94%

Fc1cccc(Cn2cc(NCCN3CCCCC3)nn2)c1
IC50 [1]: > 10000 nM | inhibition (Cavia porcellus): 43%

Fc1ccc(-n2cc(NCCN3CCOCC3)nn2)cc1F
Ki [3]: > 1000 nM

CCN(CCN1CCOCC1)c1cn(C23CC4CC(CC(C4)C2)C3)nn1
Ki [2]: 72 nM

CC(=O)N(CCN1CCOCC1)c1cn(Cc2ccc(Cl)c(Cl)c2)nn1
Ki [3]: 459 nM

Fc1cccc(-n2cc(NCCN3CCCCC3)nn2)c1
IC50 [1]: 5200 nM | inhibition (Cavia porcellus): 59%

CCCN(CCN1CCOCC1)c1cn(-c2ccc(Cl)c(Cl)c2)nn1
Ki [3]: 451 nM

Fc1ccc(-n2cc(NCCN3CCC(F)(F)CC3)nn2)cc1F
IC50 [1]: > 10000 nM | inhibition (Cavia porcellus): 29%

CCN(CCN1CCOCC1)c1cn(-c2ccc(Cl)c(Cl)c2)nn1
Ki [2]: 55 nM

Clc1ccc(-n2cc(NCCN3CCCCC3)nn2)cc1
IC50 [1]: 3100 nM | inhibition (Cavia porcellus): 65%

Fc1cccc(-n2cc(NCCN3CCN(C4CCCCC4)CC3)nn2)c1
inhibition (Cavia porcellus): 74%

Clc1ccc(Cn2cc(NCCCN3CCOCC3)nn2)cc1Cl
Ki [3]: 508 nM

c1c(NCCN2CCOCC2)nnn1C1CCCCC1
Ki [3]: > 1000 nM

Fc1ccc(-n2cc(NCCN3CCCCC3)nn2)cc1F
IC50 [1]: 2200 nM | inhibition (Cavia porcellus): 65%

Fc1cccc(-n2cc(NCCN3CCCOCC3)nn2)c1
inhibition (Cavia porcellus): 47%

CCN(CC)CCNc1cn(Cc2ccccc2)nn1
Ki [3]: 701 nM

Fc1ccc(-n2cc(NCCN3CCCCC3)nn2)cc1
inhibition (Cavia porcellus): 54%

CN1CCN(CCNc2cn(Cc3ccccc3)nn2)CC1
Ki [3]: 9620 nM

Clc1ccc(-n2cc(NCCN3CCCCC3)nn2)cc1Cl
IC50 [1]: 1700 nM | Ki [2]: 323 nM

Fc1ccc(Cn2cc(NCCN3CCCCC3)nn2)cc1F
Ki [2]: 946 nM

Cc1cc(OCCN2CCOCC2)nn1-c1ccc2ccccc2c1
inhibition in vivo at 80 mg/kg (Mus musculus [5]): 66% | Ki [2]: > 1000 nM | inhibition in vivo at 80 mg/kg (Mus musculus [8]): 48% | inhibition in vivo at 80 mg/kg (Mus musculus [9]): 62% | microsomal CLint at 10 µM [11]: 3 µL/min/mg | inhibition in vivo at 40 mg/kg (Mus musculus [12]): 50%

c1c(NCCN2CCOCC2)nnn1C12CC3CC(CC(C3)C1)C2
IC50 [1]: > 10000 nM

Fc1ccc(Cn2cc(NCCN3CCC(F)(F)CC3)nn2)cc1
Ki [2]: > 10000 nM

CC(=O)N(CCN1CCOCC1)c1cn(-c2ccc(Cl)c(Cl)c2)nn1
Ki [3]: 388 nM

Fc1ccc(Cn2cc(NCCN3CCCCC3)nn2)cc1
inhibition (Cavia porcellus): 66%

Fc1cccc(-n2cc(NCCN3CCCCCC3)nn2)c1
inhibition (Cavia porcellus): 86%

Fc1ccc(Cn2cc(NCCN3CCOCC3)nn2)cc1
Ki [3]: 662 nM

CS(=O)(=O)N(CCN1CCOCC1)c1cn(-c2ccc(Cl)c(Cl)c2)nn1
Ki [3]: > 1000 nM

Clc1ccc(-n2cc(NCCN3CCCCC3)nn2)c(Cl)c1
inhibition (Cavia porcellus): 62%

Clc1ccc(Cn2cc(NCCN3CCCOCC3)nn2)cc1Cl
inhibition (Cavia porcellus): 66%
